# Assay results from different studies.
# pIC50: −log10 of the molar value.
# Cell line: A549
# Observed: cell growth or viability
Compound,test,setting,endpoint,value
Nc1nc(N)c2nc(CNc3cccc4ccccc34)cnc2n1,ATP luminescence,,GI50,1.29 µM
O=C1OC2(c3ccc(O)cc3Oc3cc(O)ccc32)c2ccc(NC(=S)NCCS)cc21,CCK-8,48 h,CC50,> 200 µM
C=C(C)[C@H](CC=C(C)C)Cc1c(O)cc(O)c2c1O[C@H](c1ccccc1O)CC2=O,MTT,48 h,pIC50,4.44
O=C1OC2(c3ccccc31)c1ccc(O)c(Cl)c1Oc1c2ccc(O)c1Cl,CCK-8,48 h,CC50,> 200 µM
C=C(C)[C@H](CC=C(C)C)Cc1c(O)cc(OC)c(C(=O)/C=C/c2ccc(O)cc2O)c1O,MTT,,pIC50,4.24
Nc1nc(N)c2nc(CNc3ccc(C(=O)NCCc4ccccc4)cc3)cnc2n1,ATP luminescence,,GI50,38.8 µM
O=C(O)c1ccc2c(c1)C(=O)OC21c2ccc(O)cc2Oc2cc(O)ccc21,CCK-8,48 h,CC50,> 200 µM
CCCCCCCCCCCCCCCC(=O)O,MTS,24 h,pIC50,3.84
O=C1OC2(c3ccccc31)c1ccc(O)c(Br)c1Oc1c2ccc(O)c1Br,CCK-8,48 h,CC50,> 200 µM
O=C(O)CCCCC#CCCCCCCCCCc1ccccc1,MTS,24 h,pIC50,4.74
C=C(C)[C@H](CC=C(C)C)Cc1c(O)cc(O)c2c1O[C@H](c1ccc(O)cc1O)CC2=O,MTT,48 h,pIC50,4.74
CC(C)=CCc1c(O)c(CC=C(C)C)c2occ(-c3ccc(O)cc3)c(=O)c2c1O,MTT,100 µg/mL,viability,121%
COc1ccc(S(=O)(=O)ON=C2C=C(C)C(=O)C(C)=C2)cc1,,,CC50,> 30 µM
O=C1OC2(c3cc(I)c(O)c(I)c3Oc3c2cc(I)c(O)c3I)c2c(Cl)c(Cl)c(Cl)c(Cl)c21,CCK-8,48 h,CC50,> 200 µM
Nc1nc(N)c2nc(CNc3ccc(C(=O)c4ccccc4)cc3)cnc2n1,ATP luminescence,,GI50,13.7 µM
